Values after ≈ are worked out from the molar mass of the structure shown. Active and inactive are the calls of the source. No cut-off for these calls is given here.
Assays:
[1] = target: T1, Fibroblast growth factor receptor 1 (Homo sapiens, UniProt P11362); assay: Inhibition of FGFR1 (unknown origin) using poly (Glu, Tyr)4:1 as substrate by ELISA
[2] = target: Platelet-derived growth factor receptor beta (Homo sapiens, UniProt P09619); assay: Inhibition of PDGFRbeta (unknown origin) using poly (Glu, Tyr)4:1 as substrate by ELISA
[3] = target: Vascular endothelial growth factor receptor 2 (Homo sapiens, UniProt P35968); assay: Inhibition of KDR (unknown origin) using poly (Glu, Tyr)4:1 as substrate by ELISA
[4] = target: Platelet-derived growth factor receptor alpha (Homo sapiens, UniProt P16234); assay: Inhibition of PDGFRalpha (unknown origin) using poly (Glu, Tyr)4:1 as substrate by ELISA
Summary of the method: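 ELISA on wells precoated with 2.5 µg/well poly(Glu,Tyr) 4:1. Reaction buffer was 50 mM HEPES pH 7.4, 20 mM MgCl2, 0.1 mM Na3VO4, 1 mM DTT, with 10 µM ATP; the reaction was started by adding kinase and run 1 h at 37 °C. Phosphotyrosine detected with PY99 and HRP anti-mouse IgG, o-phenylenediamine development, read at 490 nm.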

DNA [5] = assay: Binding affinity to calf thymus DNA assessed as intercalation at 10 uM after 1 hr by fluorescence spectrophotometry; type: nucleic-acid assay; details: Bos taurus
Summary of the method: (§1)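 Fluorescence spectra were recorded at 25 °C. Compound was present at 10 µM with calf thymus DNA at 0–80 µM, in 20 mM Tris-HCl (pH 7.5) containing 1% DMSO.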

DNA [6] = assay: Binding affinity to calf thymus DNA assessed as intercalation at 20 uM after 2 hrs by circular dichroism spectrophotometry; type: nucleic-acid assay; details: Bos taurus
Summary of the method: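 Calf thymus DNA (100 µM) was incubated with compound (20 µM) in Tris-HCl buffer for 2 h at 25 °C. CD spectra were then analysed over 230–300 nm.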

[7] = Solubility of the compound in PBS buffer at PH 7.4 after 24 hrs by UV-Visible spectrophotometry; type: physicochemical
[8] = Cytotoxicity against human LO2 cells after 72 hrs by sulforhodamine B assay; type: cell-based; details: L02, 72 h
Summary of the method: (§2)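 Cells seeded and cultured overnight, then treated with increasing compound concentrations for 72 h. Fixed with 10% TCA, stained with sulforhodamine B, dye dissolved in 10 mM Tris-HCl, read at 515 nm. Inhibition taken relative to untreated control. IC50 by the Logit method; triplicate experiments.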

[9] = Cytotoxicity against human GES-1 cells after 72 hrs by sulforhodamine B assay; type: cell-based; details: GES1, 72 h; summary of the method: as §2
A549 = assay: Cytotoxicity against human A549 cells after 72 hrs by sulforhodamine B assay; type: functional, cell-based; details: A549, 72 h; summary of the method: as §2
HL-60 = assay: Cytotoxicity against human HL60 cells after 72 hrs by MTT assay; type: functional, cell-based; details: HL-60, 72 h
Summary of the method: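 HL60 cells were treated with increasing compound concentrations for 72 h. MTT was then added for 4 h. Cells were lysed overnight at 37 °C in 10% SDS–5% isobutanol–12 mM HCl and read at 570 nm. Inhibition taken relative to control. IC50 by the Logit method; triplicate experiments.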

MDA-MB-231 = assay: Cytotoxicity against human MDA-MB-231 cells after 72 hrs by sulforhodamine B assay; type: functional, cell-based; details: MDA-MB-231, 72 h; summary of the method: as §2
[10] = target: DNA topoisomerase 2-alpha (Homo sapiens) (UniProt P11388); assay: Inhibition of human topoisomerase 2 alpha-mediated decatenation of kinetoplast DNA at 100 uM after 30 mins by agarose gel electrophoresis in presence of ATP relative to control
Summary of the method: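 ATP-dependent decatenation of 0.1 µg kinetoplast DNA by 1 unit of human topo IIα. Incubated 30 min at 37 °C in 50 mM Tris-HCl pH 8.0, 150 mM NaCl, 10 mM MgCl2, 2 mM ATP, 0.5 mM DTT. Gel images quantified by densitometry.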

DNA [11] = assay: Binding affinity to calf thymus DNA assessed as intercalation after 1 hr by fluorescence spectrophotometric analysis; type: nucleic-acid assay; details: Bos taurus; summary of the method: as §1
[12] = target: T1, Fibroblast growth factor receptor 1; assay: Inhibition of FGFR1 in human HMEC1 cells assessed as reduction of bFGF-induced Erk1/2 phosphorylation at Thr 202/204 at 1.25 to 2.5 uM incubated for 10 hrs prior to bFGF challenge measured after 10 mins by Western blotting analysis; type: cell-based
Summary of the method: (§3)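 HMEC-1 cells were plated at 3 × 10⁵ cells/well and serum-starved 24 h. Cells were exposed to compound (10 h per the results text; methods state 12 h), then stimulated with 50 ng/mL bFGF for 10 min at 37 °C. Whole-cell lysates were run on 10% SDS-PAGE and blotted with antibodies to phospho-FGFR1, phospho-Erk and phospho-AKT, with GAPDH as loading control.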
Target sequence in this assay (P11362 22-822 limits assumed): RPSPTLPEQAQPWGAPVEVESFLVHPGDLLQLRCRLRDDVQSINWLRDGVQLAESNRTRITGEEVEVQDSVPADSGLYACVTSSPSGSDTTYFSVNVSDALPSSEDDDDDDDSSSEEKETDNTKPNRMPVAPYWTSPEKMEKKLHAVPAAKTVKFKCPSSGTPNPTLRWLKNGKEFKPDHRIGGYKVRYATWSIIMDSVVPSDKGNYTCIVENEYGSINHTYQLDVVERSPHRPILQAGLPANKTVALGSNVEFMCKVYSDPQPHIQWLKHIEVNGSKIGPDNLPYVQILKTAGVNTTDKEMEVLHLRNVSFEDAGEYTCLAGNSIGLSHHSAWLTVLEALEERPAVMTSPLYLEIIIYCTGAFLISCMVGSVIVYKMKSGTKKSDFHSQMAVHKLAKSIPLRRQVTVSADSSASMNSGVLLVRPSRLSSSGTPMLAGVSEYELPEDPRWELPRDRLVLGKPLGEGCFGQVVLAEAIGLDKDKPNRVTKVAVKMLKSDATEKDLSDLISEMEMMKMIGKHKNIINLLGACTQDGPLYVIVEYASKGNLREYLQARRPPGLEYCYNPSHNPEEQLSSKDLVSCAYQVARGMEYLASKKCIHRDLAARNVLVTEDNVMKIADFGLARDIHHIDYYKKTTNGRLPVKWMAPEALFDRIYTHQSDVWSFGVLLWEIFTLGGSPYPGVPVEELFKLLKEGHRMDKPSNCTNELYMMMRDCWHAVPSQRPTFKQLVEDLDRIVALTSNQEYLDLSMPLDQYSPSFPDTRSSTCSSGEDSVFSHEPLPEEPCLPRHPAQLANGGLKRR

[13] = target: T1, Fibroblast growth factor receptor 1; assay: Inhibition of FGFR1 in human HMEC1 cells assessed as reduction of bFGF-induced AKT phosphorylation at Ser 473 at 1.25 to 5 uM incubated for 10 hrs prior to bFGF challenge measured after 10 mins by Western blotting analysis; type: cell-based; summary of the method: as §3
Target sequence in this assay (P11362 22-822 limits assumed): as above

[14] = target: T1, Fibroblast growth factor receptor 1; assay: Inhibition of FGFR1 in human HMEC1 cells assessed as reduction of bFGF-induced FGFR1 phosphorylation at Tyr 653/654 at 1.25 to 2.5 uM incubated for 10 hrs prior to bFGF challenge measured after 10 mins by Western blotting analysis; type: cell-based; summary of the method: as §3
Target sequence in this assay (P11362 22-822 limits assumed): as above

[15] = target: T1, Fibroblast growth factor receptor 1; assay: Inhibition of FGFR1 in human HMEC1 cells assessed as inhibition of bFGF-induced FGFR1 phosphorylation at Tyr 653/654 incubated for 10 hrs prior to bFGF challenge measured after 10 mins by Western blotting analysis; type: cell-based; summary of the method: as §3
Target sequence in this assay (P11362 22-822 limits assumed): as above

[16] = Antiangiogenic activity in human HMEC1 cells assessed as inhibition of serum-stimulated tube formation at 10 uM after 8 hrs by matrigel assay relative to control; type: functional; details: HMEC-1, 8 h
Summary of the method: (§4)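 Matrigel was set in 96-well plates (37 °C, 1 h) and seeded with HMEC-1 at 1 × 10⁵ cells/mL. Cells were cultured 8 h at 37 °C in MCDB131 with 20% FBS containing compound or control. Tubes were counted in five random fields by phase-contrast microscopy. Inhibition = [1 − tubes compound/tubes control] × 100%; mean ± SD, n = 3.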

[17] = Antiangiogenic activity in human HMEC1 cells assessed as inhibition of serum-stimulated tube formation at 5 uM after 8 hrs by matrigel assay relative to control; type: functional; details: HMEC-1, 8 h; summary of the method: as §4
HMEC-1 [18] = assay: Antiangiogenic activity in human HMEC1 cells assessed as inhibition of serum-stimulated tube formation after 8 hrs by matrigel assay; type: functional, cell-based; summary of the method: as §4
[19] = Antimigratory activity against human HMEC1 cells at 10 uM after 6 hrs by transwell Boyden chamber assay relative to control; type: functional; details: HMEC-1, 6 h
Summary of the method: (§5)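 HMEC-1 suspension (5 × 10⁵ cells/mL) with compound or control was placed in the upper compartment of a transwell Boyden chamber. The lower compartment held MCDB131 with 20% FBS plus the same compound concentration. After 6 h at 37 °C, migrated cells were quantified by absorbance. Inhibition = [1 − (A compound − A blank)/(A control − A blank)] × 100%; mean ± SD, n = 3.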

[20] = Antimigratory activity against human HMEC1 cells at 5 uM after 6 hrs by transwell Boyden chamber assay relative to control; type: functional; details: HMEC-1, 6 h; summary of the method: as §5
HMEC-1 [21] = assay: Antimigratory activity against human HMEC1 cells after 6 hrs by transwell Boyden chamber assay; type: functional, cell-based; summary of the method: as §5
HMEC-1 [22] = assay: Antiangiogenic activity in human HMEC1 cells assessed as growth inhibition at <= 10 uM after 72 hrs by SRB assay; type: functional, cell-based
Summary of the method: (§6)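 HMEC-1 cells seeded and cultured overnight, then exposed to graded compound concentrations for 72 h. Cells were fixed with 10% trichloroacetic acid and stained with sulforhodamine B. Dye was dissolved in 10 mM Tris-HCl and read at 515 nm. Inhibition = (1 − A515 treated/A515 control) × 100%.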

[23] = Antiangiogenic activity in human HMEC1 cells assessed as growth inhibition at 40 uM after 72 hrs by SRB assay; type: functional; details: HMEC-1, 72 h, read-out: GI; summary of the method: as §6
[24] = Antiangiogenic activity in human HMEC1 cells assessed as growth inhibition at 20 uM after 72 hrs by SRB assay; type: functional; details: HMEC-1, 72 h, read-out: GI; summary of the method: as §6
HMEC-1 [25] = assay: Antiangiogenic activity in human HMEC1 cells assessed as growth inhibition after 72 hrs by SRB assay; type: functional, cell-based; summary of the method: as §6

Sequence of DNA topoisomerase 2-alpha (Homo sapiens) (P11388 whole entry): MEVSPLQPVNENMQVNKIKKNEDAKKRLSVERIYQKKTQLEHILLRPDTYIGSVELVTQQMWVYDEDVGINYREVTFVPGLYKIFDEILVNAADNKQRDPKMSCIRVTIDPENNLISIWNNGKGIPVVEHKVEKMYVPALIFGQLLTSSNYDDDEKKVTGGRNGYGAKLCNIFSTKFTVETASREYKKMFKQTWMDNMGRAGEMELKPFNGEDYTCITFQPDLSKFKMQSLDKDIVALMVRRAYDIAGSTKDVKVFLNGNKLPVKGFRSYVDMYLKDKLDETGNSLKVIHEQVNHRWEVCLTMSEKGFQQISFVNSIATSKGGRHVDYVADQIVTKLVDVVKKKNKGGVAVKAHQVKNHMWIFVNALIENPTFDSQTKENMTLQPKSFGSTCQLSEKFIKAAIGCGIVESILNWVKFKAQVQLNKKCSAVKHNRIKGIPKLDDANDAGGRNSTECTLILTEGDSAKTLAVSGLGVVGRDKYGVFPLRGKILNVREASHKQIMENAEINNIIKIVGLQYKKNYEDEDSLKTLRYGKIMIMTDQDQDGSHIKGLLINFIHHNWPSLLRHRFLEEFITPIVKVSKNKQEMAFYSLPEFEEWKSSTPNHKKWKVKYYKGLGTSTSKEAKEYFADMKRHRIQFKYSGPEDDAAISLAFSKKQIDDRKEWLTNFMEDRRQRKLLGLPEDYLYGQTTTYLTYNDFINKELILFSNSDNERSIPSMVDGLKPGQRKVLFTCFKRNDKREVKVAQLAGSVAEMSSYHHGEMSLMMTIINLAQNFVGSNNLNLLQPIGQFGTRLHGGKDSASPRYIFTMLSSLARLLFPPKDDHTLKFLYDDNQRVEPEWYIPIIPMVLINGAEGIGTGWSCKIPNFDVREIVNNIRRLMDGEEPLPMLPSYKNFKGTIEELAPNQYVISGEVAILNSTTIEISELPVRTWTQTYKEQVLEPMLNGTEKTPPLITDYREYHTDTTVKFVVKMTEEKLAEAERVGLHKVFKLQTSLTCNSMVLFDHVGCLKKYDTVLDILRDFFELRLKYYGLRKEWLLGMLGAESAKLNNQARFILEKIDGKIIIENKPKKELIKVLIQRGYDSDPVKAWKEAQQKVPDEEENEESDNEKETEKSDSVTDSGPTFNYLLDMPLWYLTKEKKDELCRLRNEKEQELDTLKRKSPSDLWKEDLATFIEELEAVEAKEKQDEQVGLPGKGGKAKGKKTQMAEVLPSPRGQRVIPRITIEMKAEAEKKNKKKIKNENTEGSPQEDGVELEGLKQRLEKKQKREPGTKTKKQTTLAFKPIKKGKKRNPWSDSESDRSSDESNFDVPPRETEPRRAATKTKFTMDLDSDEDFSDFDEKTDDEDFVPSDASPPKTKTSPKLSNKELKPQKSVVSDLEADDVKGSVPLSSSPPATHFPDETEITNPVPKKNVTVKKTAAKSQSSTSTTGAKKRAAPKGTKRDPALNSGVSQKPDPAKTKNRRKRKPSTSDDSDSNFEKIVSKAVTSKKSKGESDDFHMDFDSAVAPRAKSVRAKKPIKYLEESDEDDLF
Sequence of Platelet-derived growth factor receptor alpha (P16234 whole entry): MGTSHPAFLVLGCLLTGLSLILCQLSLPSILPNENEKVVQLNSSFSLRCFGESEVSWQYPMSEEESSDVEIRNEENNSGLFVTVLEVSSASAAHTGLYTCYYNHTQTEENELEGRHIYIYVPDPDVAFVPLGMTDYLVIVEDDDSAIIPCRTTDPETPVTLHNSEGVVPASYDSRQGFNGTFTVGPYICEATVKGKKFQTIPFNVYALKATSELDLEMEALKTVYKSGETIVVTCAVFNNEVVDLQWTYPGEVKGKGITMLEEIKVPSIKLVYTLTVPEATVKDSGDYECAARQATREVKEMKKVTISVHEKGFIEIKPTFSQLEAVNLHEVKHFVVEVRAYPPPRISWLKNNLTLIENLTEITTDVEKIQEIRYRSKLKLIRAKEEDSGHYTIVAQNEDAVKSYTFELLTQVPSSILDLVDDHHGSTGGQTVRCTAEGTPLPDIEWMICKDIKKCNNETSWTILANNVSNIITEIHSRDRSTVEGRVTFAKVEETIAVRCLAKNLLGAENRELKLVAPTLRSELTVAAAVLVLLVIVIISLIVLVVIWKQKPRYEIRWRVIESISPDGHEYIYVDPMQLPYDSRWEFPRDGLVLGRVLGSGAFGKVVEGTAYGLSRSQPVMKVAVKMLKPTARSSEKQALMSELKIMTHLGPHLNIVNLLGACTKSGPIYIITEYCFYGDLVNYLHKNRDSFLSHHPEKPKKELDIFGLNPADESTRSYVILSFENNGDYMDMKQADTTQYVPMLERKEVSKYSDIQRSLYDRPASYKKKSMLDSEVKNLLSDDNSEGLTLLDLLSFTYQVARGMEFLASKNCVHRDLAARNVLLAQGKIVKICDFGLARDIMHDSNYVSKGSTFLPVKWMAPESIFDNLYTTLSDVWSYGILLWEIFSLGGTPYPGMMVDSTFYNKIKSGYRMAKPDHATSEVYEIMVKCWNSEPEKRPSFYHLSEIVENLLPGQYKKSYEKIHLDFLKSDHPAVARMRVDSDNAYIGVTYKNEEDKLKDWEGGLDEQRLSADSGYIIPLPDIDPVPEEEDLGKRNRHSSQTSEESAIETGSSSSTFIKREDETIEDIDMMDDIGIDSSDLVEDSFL
Sequence of Platelet-derived growth factor receptor beta (P09619 whole entry): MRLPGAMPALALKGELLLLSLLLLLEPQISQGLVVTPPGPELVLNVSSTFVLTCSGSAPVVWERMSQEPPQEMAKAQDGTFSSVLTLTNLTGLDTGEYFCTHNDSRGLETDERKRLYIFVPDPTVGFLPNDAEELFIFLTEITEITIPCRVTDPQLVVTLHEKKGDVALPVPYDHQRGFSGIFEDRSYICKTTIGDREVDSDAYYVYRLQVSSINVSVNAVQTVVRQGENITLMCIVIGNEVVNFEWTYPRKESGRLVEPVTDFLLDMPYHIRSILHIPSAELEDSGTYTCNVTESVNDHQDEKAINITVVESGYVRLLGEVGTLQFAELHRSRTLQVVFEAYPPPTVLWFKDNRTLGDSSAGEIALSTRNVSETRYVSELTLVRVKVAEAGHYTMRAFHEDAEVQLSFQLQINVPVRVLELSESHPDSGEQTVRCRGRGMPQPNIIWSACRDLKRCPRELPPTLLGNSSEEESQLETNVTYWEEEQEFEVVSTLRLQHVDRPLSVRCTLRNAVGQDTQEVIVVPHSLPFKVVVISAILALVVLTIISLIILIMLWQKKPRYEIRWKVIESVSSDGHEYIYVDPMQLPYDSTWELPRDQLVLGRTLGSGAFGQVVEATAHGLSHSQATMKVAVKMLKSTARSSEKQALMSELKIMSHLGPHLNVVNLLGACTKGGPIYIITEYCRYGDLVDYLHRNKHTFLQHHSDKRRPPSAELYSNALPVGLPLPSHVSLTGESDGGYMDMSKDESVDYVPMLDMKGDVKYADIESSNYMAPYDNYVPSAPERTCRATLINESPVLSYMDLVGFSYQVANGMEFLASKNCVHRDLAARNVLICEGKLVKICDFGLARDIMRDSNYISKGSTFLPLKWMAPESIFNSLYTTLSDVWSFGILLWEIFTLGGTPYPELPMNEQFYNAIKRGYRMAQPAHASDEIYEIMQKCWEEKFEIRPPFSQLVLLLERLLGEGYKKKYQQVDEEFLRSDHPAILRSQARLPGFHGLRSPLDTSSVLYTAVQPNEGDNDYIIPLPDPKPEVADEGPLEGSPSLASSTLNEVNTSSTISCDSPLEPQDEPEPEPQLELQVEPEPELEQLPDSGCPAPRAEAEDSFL

| SMILES | IC50 [1] | IC50 [2] | IC50 [3] | IC50 [4] | Activity (DNA [5]) | Activity (DNA [6]) | solubility at 24 h [7] | IC50 [8] | IC50 [9] | IC50 (A549) | IC50 (HL-60) | IC50 (MDA-MB-231) | inhibition [10] | also measured |
| --- | --- | --- | --- | --- | --- | --- | --- | --- | --- | --- | --- | --- | --- | --- |
| CCCCCCCCCCCCCCCCN1C(=O)c2cccc3c(NCCNCCN(C)C)ccc(c23)C1=O | > 100 µM | > 50 µM | > 100 µM | > 50 µM | inactive | inactive | 16 µM (≈ 8.81 µg/mL) | > 50 µM | > 50 µM | 31.3 µM | 24.5 µM | 17.7 µM | 97.3% | – |
| CN(C)CCN1C(=O)c2cccc3cc(N)cc(c23)C1=O [AMONAFIDE] | – | – | – | – | inactive | – | – | 13.8 µM | 21.6 µM | 3.2 µM | 0.9 µM | 4.4 µM | 97.5% | Kb (DNA [11]): 2.1 ×10⁵ /M |
| CCCCCCCCN1C(=O)c2cccc3c(NCCNCCN(C)C)ccc(c23)C1=O | 18.1 µM | > 50 µM | 48.9 µM | > 100 µM | inactive | inactive | 264 µM (≈ 116 µg/mL) | > 50 µM | > 50 µM | 7.8 µM | 2.1 µM | 8.6 µM | 99.8% | inhibition [12]: Active; inhibition [13]: Active; inhibition [14]: Active; inhibition [15]: Dose-dependent effect; inhibition at 10 µM [16]: 70%; inhibition at 5 µM [17]: 30%; inhibition (HMEC-1 [18]): Dose-dependent effect; inhibition at 10 µM [19]: 70%; inhibition at 5 µM [20]: 55%; inhibition (HMEC-1 [21]): Dose-dependent effect; growth inhibition (GI) (HMEC-1 [22]): inactive; inhibition of growth at 40 µM [23]: 99%; inhibition of growth at 20 µM [24]: 68%; growth inhibition (GI) (HMEC-1 [25]): Dose-dependent effect |
| CCCCCCN1C(=O)c2cccc3c(NCCNCCN(C)C)ccc(c23)C1=O | > 100 µM | > 100 µM | > 100 µM | > 100 µM | – | inactive | 430 µM (≈ 177 µg/mL) | > 50 µM | 46 µM | 9.8 µM | 1.5 µM | 6.1 µM | 94.3% | – |

Source: ChEMBL document CHEMBL2407039 (Eur J Med Chem, 2013)
